# Assays:
# [1] = system: intestine; conditions: mouse, in vivo, 10 mg/kg; cited from earlier work
# [2] = system: intestinal mucosa; experiment: Intestinal toxicity by histopathological scoring; format: in vivo; conditions: mice, oral, 10 mg/kg/d over 7 days
# In short: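 Mice given free test compound or cyclodextrin complexes orally at 10 mg/kg/d for 7 days; PBS group included. Intestine fixed in 10% formalin for 24 h, paraffin-embedded, sectioned at 5 μm and H&E stained. Duodenum examined at 20×. Mucosal damage graded: grade 0, normal villi; grade 1, subepithelial Gruenhagen's space at villus tips; higher grades follow.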
# [3] = cited from earlier work
# [4] = system: Caco-2 monolayers; experiment: Caco-2 permeability assay; format: in vitro ADME, Human
# In short: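 Caco-2 cells grown in EMEM with 20% FBS and 1% PenStrep, then seeded on inserts for ~20 days to form confluent monolayers. Free test compound or its cyclodextrin complexes added apically; transport followed over 2 h, plus basolateral-to-apical for efflux. Controls: ranitidine (low), warfarin (high), talinolol (P-gp). Papp = (dQ/dt)/(C0×A); efflux ratio = Papp(B→A)/Papp(A→B). Integrity by TEER with lucifer yellow transport.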
# [5] = system: advanced LUAD tumors; conditions: cited from earlier work
smiles,measurement,setting,value
Cc1cc(-c2ncc(CC(=O)Nc3ccc(-c4cnccn4)cn3)cc2C)ccn1 [LGK974],intestinal toxicity on oral administration,[1],induces intestinal toxicity
same,intestinal mucosal damage (histopathological scoring),[2],Intestinal mucosal damage was observed
same,solubility in aqueous environments,[3],poorly soluble
same,permeability across Caco-2 monolayers,"[4]; A → B and B → A, 2 h",high permeability
same,transepithelial electrical resistance (TEER) after treatment,"[4]; Caco-2 monolayers, 2 h treatment",did not decrease significantly
same,effect in mice with advanced LUAD tumors,[5],"suppressed Wnt target genes, inhibited tumor growth and proliferation, and extended survival"

# — PMC6441337 (Journal of controlled release : official journal of the …, 2018)
